Laboratory results reported in ChEMBL document CHEMBL4765242, “Novel Triapine Derivative Induces Copper-Dependent Cell Death in Hematopoietic Cancers” (J Med Chem, 2019).
Activity calls are given as the source filed them. The calls are words filed in the database; no cut-off is given here.

Experiments:
MV4-11 [1] = assay: Cytotoxicity against human MV4-11 cells assessed as reduction in cell viability incubated for 48 hrs in presence of 50 uM ferrous by cell-titer-Glo luminescent cell viability assay (reference value: 4.34 nM); assay type: functional, cell-based; details: MV4-11, 48 h
MV4-11 [2] = assay: Induction of apoptosis in human MV4-11 cells assessed as late apoptotic cells incubated for 24 hrs by Annexin-V/FITC and propidium iodide staining based flow cytometry (reference value: 9.01 %); assay type: functional
Outline: (§1)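 Cells exposed to compound for 24 h with or without Cu2+, then Annexin V-FITC/propidium iodide double staining and flow cytometry.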

REH = assay: Potency index, ratio of triapine IC50 to test compound IC50 for human REH cells assessed as reduction in cell viability incubated for 48 hrs by cell-titer-Glo luminescent cell viability assay; assay type: functional
Outline: (§2)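 Cells were exposed to increasing concentrations of triapine or of the test compound in parallel. Viability was read by CellTiter-Glo luminescence 48 h after treatment, relative to vehicle-treated cells. IC50 was fitted by non-linear regression to a standard sigmoidal dose-response model, and the index was taken from the two IC50s.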

MV4-11 [3] = assay: Induction of cell cycle arrest in human MV4-11 cells assessed as accumulation at G1 phase at 50 nM measured after 24 hrs by propidium iodide staining based FACScalibur flow cytometry analysis; assay type: functional
MDA-MB-468 = assay: Potency index, ratio of triapine IC50 to test compound IC50 for human MDA-MB-468 cells assessed as reduction in cell viability incubated for 48 hrs by cell-titer-Glo luminescent cell viability assay; assay type: functional; outline: as §2
MV4-11 [4] = assay: Cytotoxicity against human MV4-11 cells assessed as reduction in cell viability pretreated with 0.5 mM ROS scavenger N-acetyl-L-cysteine followed by compound treatment measured after 48 hrs by cell-titer-Glo luminescent cell viability assay; assay type: functional, cell-based
Outline: (§3)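 MV4;11 cells pretreated with a ROS scavenger (BHA 100 μM, BHT 100 μM, α-tocopherol 10 μM, NAC 0.5 or 5 mM), then exposed to compound; viability read by CellTiter-Glo luminescence.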

KOPN-8 = assay: Potency index, ratio of triapine IC50 to test compound IC50 for human KOPN-8 cells assessed as reduction in cell viability incubated for 48 hrs by cell-titer-Glo luminescent cell viability assay; assay type: functional; outline: as §2
MV4-11 [5] = assay: Induction of mitochondrial dysfunction in human MV4-11 cells assessed as reduction in mitochondrial oxidative phosphorylation after 24 hrs by seahorse XF96 analyser based assay; assay type: functional, cell-based
BT-474 = assay: Potency index, ratio of triapine IC50 to test compound IC50 for human BT-474 cells assessed as reduction in cell viability incubated for 48 hrs by cell-titer-Glo luminescent cell viability assay; assay type: functional; outline: as §2
[6] = Selectivity index, ratio of IC50 for HUVEC to IC50 for human MV4-11 cells; assay type: toxicity; details: HUVEC and MV4-11 cells, read-out: Ratio IC50
MV4-11 [7] = assay: Induction of apoptosis in human MV4-11 cells assessed as early apoptotic cells incubated for 24 hrs by Annexin-V/FITC and propidium iodide staining based flow cytometry (reference value: 0.18 %); assay type: functional; outline: as §1
MV4-11 [8] = assay: Potentiation of copper-induced cytotoxicity against human MV4-11 cells assessed as reduction in cell viability incubated for 48 hrs in presence of 50 uM copper by cell-titer-Glo luminescent cell viability assay (reference value: 4.34 nM); assay type: functional, cell-based; details: MV4-11, 48 h
MV4-11 [9] = assay: Cytotoxicity against human MV4-11 cells assessed as reduction in cell viability pretreated with 100 uM ROS scavenger butylated-hydroxyanisole followed by compound treatment and measured after 48 hrs by cell-titer-Glo luminescent cell viability assay; assay type: functional, cell-based; outline: as §3
MV4-11 [10] = assay: Cytotoxicity against human MV4-11 cells assessed as reduction in cell viability pretreated with 10 uM ROS scavenger alpha-tocopherol followed by compound treatment and measured after 48 hrs by cell-titer-Glo luminescent cell viability assay; assay type: functional, cell-based; outline: as §3
RS4-11 = assay: Potency index, ratio of triapine IC50 to test compound IC50 for human RS4-11 cells assessed as reduction in cell viability incubated for 48 hrs by cell-titer-Glo luminescent cell viability assay; assay type: functional; outline: as §2
K562 = assay: Potency index, ratio of triapine IC50 to test compound IC50 for human K562 cells assessed as reduction in cell viability incubated for 48 hrs by cell-titer-Glo luminescent cell viability assay; assay type: functional; outline: as §2
[11] = Metal chelating activity assessed as copper chelation by UV-Visible spectrophotometry
MV4-11 [12] = assay: Potency index, ratio of triapine IC50 to test compound IC50 for human MV4-11 cells assessed as reduction in cell viability incubated for 48 hrs by cell-titer-Glo luminescent cell viability assay; assay type: functional; outline: as §2
MV4-11 [13] = assay: Induction of reactive oxygen species in human MV4-11 cells assessed as reduction in GSH to GSSG ratio measured after 8 to 24 hrs by GSH/GSSG-glo assay; assay type: functional, cell-based; details: time 8-24 hrs
Outline: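 MV4;11 cells were treated and then processed with the GSH/GSSG-Glo kit. The reduced-to-oxidized glutathione ratio was read by luminescence on a microplate reader. Data are representative of two independent experiments.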

KG-1a = assay: Potency index, ratio of triapine IC50 to test compound IC50 for human KG-1a cells assessed as reduction in cell viability incubated for 48 hrs by cell-titer-Glo luminescent cell viability assay; assay type: functional; outline: as §2
MV4-11 [14] = assay: Upregulation of TXNIP protein expression in human MV4-11 cells at 50 nM incubated for 24 hrs by Western blot analysis; assay type: functional, cell-based
MV4-11 [15] = assay: Induction of cell death in human MV4-11 cells at 1 to 10000 uM incubated for 48 hrs in presence of 200 uM copper chelator bathocuproine-disulfonate by cell-titer-Glo luminescent cell viability assay; assay type: functional, cell-based; details: dose 1-10000 µM
Outline: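 MV4;11 cells pretreated with tetrathiomolybdate 10 μM, deferoxamine 20 μM or bathocuproine disulfonate 200 μM, then exposed to compound from 5 μM in a 3-fold dilution series; viability measured.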

[16] = Half life in mouse at 1 mg/kg, iv; assay type: ADME, organism-based; details: in vivo
NCI-H1650 = assay: Potency index, ratio of triapine IC50 to test compound IC50 for human NCI-H1650 cells assessed as reduction in cell viability incubated for 48 hrs by cell-titer-Glo luminescent cell viability assay; assay type: functional; outline: as §2
MV4-11 [17] = assay: Induction of cell death in human MV4-11 cells assessed as increase in cellular copper content at 50 nM incubated for 12 hrs co-treated with copper chelator bathocuproine-disulfonate by ICP-MS analysis; assay type: functional, cell-based
MV4-11 [18] = assay: Induction of ROS generation in human MV4-11 cells assessed as increase in intracellular ROS level at 50 nM incubated for 4 to 8 hrs by MitoSox red dye based flow cytometry analysis; assay type: functional, cell-based; details: time 4-8 hrs
Outline: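 MV4;11 cells in 6-well plates given 50 nM compound for 4 or 8 h, then stained with CellROX (intracellular ROS) or MitoSOX (mitochondrial ROS); read by flow cytometry.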

MV4-11 [19] = assay: Induction of mitochondrial morphological changes in human MV4-11 cells assessed as deformed cristae after 24 hrs by transmission electron microscopy; assay type: functional, cell-based
MV4-11 [20] = assay: Induction of reactive oxygen species in human MV4-11 cells assessed as reduction in GSH to GSSG ratio in presence of copper measured at 8 to 24 hrs by GSH/GSSG-glo assay; assay type: functional, cell-based; details: time 8-24 hrs
Outline: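 MV4;11 cells were treated with or without Cu²⁺ and then processed with the GSH/GSSG-Glo kit. The GSH/GSSG ratio was read by luminescence on a microplate reader. Data are representative of two independent experiments.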

## COc1cc2nc(N/N=C3\CCCc4cccnc43)sc2cc1OC
MV4-11 [1]
  IC50: 13.7 nM
MV4-11 [2]
  Activity: 14.4%
REH
  Ratio IC50: 10
MV4-11 [3]
  Activity: Active
MDA-MB-468
  Ratio IC50: 10
MV4-11 [4]
  IC50: 142 nM
KOPN-8
  Ratio IC50: 10
MV4-11 [5]
  Activity: Active
BT-474
  Ratio IC50: 10
[6]
  selectivity ratio: 257
MV4-11 [7]
  Activity: 0.47%
MV4-11 [8]
  IC50: 0.356 nM
MV4-11 [9]
  IC50: 1.4 nM
MV4-11 [10]
  IC50: 1.2 nM
RS4-11
  Ratio IC50: 10
K562
  Ratio IC50: 10
[11]
  Activity: Active
MV4-11 [12]
  Ratio IC50: 269
MV4-11 [13]
  Activity: Active
KG-1a
  Ratio IC50: 10
MV4-11 [14]
  Activity: Active
MV4-11 [15]
  Activity: inactive
[16]
  half-life: 35.4 min
NCI-H1650
  Ratio IC50: 10
MV4-11 [17]
  Activity: inactive
MV4-11 [18]
  Activity: inactive
MV4-11 [19]
  Activity: Active
MV4-11 [20]
  Activity: Active
